The values below come from article PMC3962796 (Environmental science & technology, 2013).

Like-named read-outs stand apart in the source and are kept apart here.

For data set [1] the following is noted: cited from earlier work; for half-life after inhalation exposure (tissues overall): administered as part of Aroclor mixture, same duration of inhalation exposure, Figure S2.
For data set [2] the following is noted: two-component exponential decay; blood, liver and muscle; intravenous; cited from earlier work.
The format of data set [3] is in vivo, male Sprague-Dawley rats. Particulars: for half-life: male, Sprague-Dawley, rat, inhaled or intranasal, 1.8 ug. A digest of the protocol:
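Male Sprague-Dawley rats (237.6 ± 1.6 g; n=4/group) were exposed nose-only to test compound vapor. The vapor came from air at 4.0 L/min bubbled through the neat compound at 25.0°C, then diluted to 10.0 L/min. Exposure was 1 h, a 1 h break, then 1 h. Shams breathed filtered air. Rats were killed 0, 4 and 8 h post exposure, shams at 2 and 6 h. Lung, liver and serum were PLE-extracted and analysed by GC-MS SIM. Results were blank/surrogate-corrected and lipid-normalized. Analysis used t-tests (p<0.05) and Gauss-Newton non-linear regression.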

[4] abbreviates: first order model fit, lipid weight basis.

The half-life is how long it takes for the measured level to halve.

Consider `Clc1ccc(-c2ccc(Cl)cc2Cl)cc1` [CB28], for which the “time of peak concentration after exposure” value in data set [1] (Aroclor 1242 vapor inhalation, suggests redistribution phase) was 1 h.

As to `Clc1ccc(Cl)c(-c2c(Cl)ccc(Cl)c2Cl)c1Cl` [CB136, 2,2′,3,3′,6′6′-hexachlorobiphenyl], in data set [2], the “t½ of initial fast distribution phase” value was 1.7 to 10.6 h and the “t½ of subsequent slower elimination phase” value is 55.2 to 406 h.

Turning to `Oc1ccc(-c2cccc(Cl)c2)cc1Cl` [4-OH-CB11, 3,3′-dichlorobiphenyl-4-ol], the “ratio of 4-OH-CB11 to CB11 in liver” value came to 0.7±0.0 in data set [3] (0 h post exposure), 0.9±0.2 in data set [3] (4 h post exposure) and 1.1±0.1 in data set [3] (8 h post exposure). Also, the “mean liver 4-OH-CB11 level relative to sentinel rats” value in data set [3] (4 h group vs sentinel rats) was determined as 15 fold. In data set [3] (4 h group vs sham-exposed, not statistically significant), the “mean liver 4-OH-CB11 level relative to sham rats” value turned out to be 4 fold. Besides, the “detection of 4-OH-CB11 in liver” value in data set [3] (liver of all PCB-exposed animals) is reported as “detected”. For the same compound, in data set [3] (lung samples of exposed rats), the “detection of 4-OH-CB11 in lung” value is reported as “not detected”. In addition, the “detection of 4-OH-CB11 in serum” value in data set [3] (serum samples of exposed rats) is reported as “not detected”.

For `Clc1cc(Cl)c(-c2cc(Cl)c(Cl)cc2Cl)cc1Cl` [CB153], in data set [2], the “t½ of initial fast distribution phase” value was 1.7 to 10.6 h and the “t½ of subsequent slower elimination phase” value was 55.2 to 406 h.

Take `Clc1ccc(-c2ccc(Cl)cc2)cc1` [CB15, 4,4′-dichlorobiphenyl]: in data set [1], the “half-life after inhalation exposure (tissues overall)” value is 5 to 8 h.

As for `Clc1cccc(-c2cccc(Cl)c2)c1` [CB11, 3,3′-dichlorobiphenyl], in data set [3] (setting [4]), the “C0 (initial concentration) of CB11 in liver” value is on record as 73.6 ng/g l.w. The “C0 (initial concentration) of CB11 in serum” value in data set [3] (setting [4]) was found to be 295 ng/g l.w. The “C0 (initial concentration) of CB11 in lung” value in data set [3] (first order model fit, lipid weight basis, inhalation 106 μg/m^3 for 2 h) came to 932 ng/g l.w. Besides, the half-life in data set [3] (liver) is 2.1 h; in data set [3] (lung), 1.9 h; in data set [3] (serum) it was 1.8 h.

`Clc1ccc(-c2ccccc2Cl)cc1` [CB8, 2,4′-Dichlorobiphenyl]: in data set [1], the “half-life after inhalation exposure (tissues overall)” value is 5 to 8 h.

For the compound `Clc1ccccc1-c1ccccc1` [CB1, monochlorobiphenyl], the “level remaining during the inhalation exposure” value in data set [1] (Aroclor 1242 vapor inhalation) is “barely detectable levels”.

As to `Clc1ccccc1-c1ccccc1Cl` [CB4], the “level remaining during the inhalation exposure” value in data set [1] (Aroclor 1242 vapor inhalation) is recorded as “barely detectable levels”.
